The test system of assay [1] is Enterococcus faecalis. As to the kind of experiment: Inhibition of gelatinase production in Enterococcus faecalis OG1RF at <1 mM after 5 hrs. In kind it is functional. An outline of the steps: (§1)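 E. faecalis OG1RF overnight culture (3 µl) inoculated into 0.5 ml THB with sample, grown 5 h at 37°C. Growth read as OD660. Supernatant (25 µl, after 9,100 x g spin) mixed with 0.5 ml azocoll suspension, 4 h at 170 rpm, centrifuged, gelatinase read as OD540. Duplicate experiments, mean ± SD.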

In assay [2] the test system is Enterococcus faecalis. As to the kind of experiment: Inhibition of GBAP biosynthesis in Enterococcus faecalis OU510 harboring pQU2200 and pQU2301 assessed as proteolytic processing of Hexahistidine-tagged FsrD after 5 hrs by Western blot analysis. Type of assay: functional, organism-based. An outline of the steps:
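OU510 carrying pQU2200 (FsrB') and pQU2301 (His6-tagged FsrD) inoculated (6 µl overnight culture) into 1.0 ml THB with inhibitor at various concentrations. Nisin added at 2 h to induce, cells harvested 3 h later. Cells boiled in SDS-PAGE sample buffer; extracts analysed by Western blot with anti-His-tag antibody. Supernatant GBAP activity read by OU510 gelatinase induction.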
(In western blotting, separated proteins are transferred to a membrane and probed.)

The test system of assay [3] is Enterococcus faecalis. As to the kind of experiment: Inhibition of gelatinase production in GBAP-negative Enterococcus faecalis OU510 at 100 uM after 5 hrs in presence of GBAP. Type of assay: functional, organism-based. The essentials: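 Overnight E. faecalis OU510 (3 µl) grown 5 h in 0.5 ml THB containing 100 µM inhibitor plus synthetic GBAP at various concentrations. Supernatant gelatinase measured by azocoll assay (OD540), growth by OD660. Duplicate experiments; gelatinase/growth ratio computed per experiment and averaged.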

Assay [4] concerns Enterococcus faecalis. As to the kind of experiment: Antimicrobial activity against Enterococcus faecalis OG1RF assessed as growth inhibition at <1 mM after 5 hrs. Type of assay: functional. An outline of the steps:
as §1

Assay [5] relates to Enterococcus faecalis. Put plainly: Inhibition of gelatinase production in Enterococcus faecalis OG1RF after 5 hrs. Type of assay: functional. An outline of the steps:
as §1

Assay [6] deals with Staphylococcus aureus. As to the kind of experiment: Inhibition of hemolysin production in Staphylococcus aureus 12600T assessed as decrease in hemolytic zone on sheep blood agar at 20 mM after 16 to 48 hrs […]. In kind it is functional, organism-based. The conditions noted are these: TDE = time-dependent effect. The essentials: (§2)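 Inhibitor in 50% acetonitrile (5 µl) spotted on sheep blood agar and dried. Plate incubated at 37°C; hemolytic clearance zone around colonies observed and photographed at 16, 24 and 48 h.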

Assay [7] relates to Staphylococcus aureus. As to the kind of experiment: Inhibition of hemolysin production in Staphylococcus aureus 12600T assessed as decrease in hemolytic zone on sheep blood agar at 5 mM after 16 to 48 hrs […]. Type of assay: functional, organism-based. The settings on record: TDE = time-dependent effect. An outline of the steps:
as §2

In assay [8] the test system is Listeria innocua. As to the kind of experiment: Inhibition of quormone LsrD826 biosynthesis in Listeria innocua ATCC 33090T at 100 uM by LC/MS analysis. In kind it is functional, organism-based. The essentials:
(§3)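 L. innocua ATCC 33090T overnight culture (25 µl) grown 15 h in 5 ml chemically defined medium. Filtered supernatant loaded on C18 cartridge, washed with 10% acetonitrile/0.1% TFA, eluted with 60% acetonitrile/0.1% TFA. Eluate analysed by LC/MS monitoring m/z 699 (LsrD698) and m/z 827 (LsrD826).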

Assay [9] relates to Staphylococcus aureus. As to the kind of experiment: Inhibition of quormone AIP-I biosynthesis in Staphylococcus aureus 12600T at 50 uM by LC/MS analysis. Type of assay: functional, organism-based. An outline of the steps:
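S. aureus 12600T overnight culture (20 µl) inoculated into 2 ml TSB-YE, grown 15 h. Filtered (0.22 µm) supernatant (40 µl) analysed by C18 LC/ESI-TOF MS, 20–40% acetonitrile in 0.05% TFA, 0.2 ml/min, 30°C. Extracted ion chromatogram at m/z 961–962.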

The test system of assay [10] is Staphylococcus aureus. Put plainly: Inhibition of hemolysin production in Staphylococcus aureus 12600T assessed as decrease in hemolytic zone on sheep blood agar at 5 to 20 mM upto 48 hrs […]. In kind it is functional, organism-based. The essentials:
as §2

The test system of assay [11] is Listeria innocua. Put plainly: Inhibition of quormone LsrD698 biosynthesis in Listeria innocua ATCC 33090T at 100 uM by LC/MS analysis. In kind it is functional, organism-based. An outline of the steps: as §3
Assay [12] relates to Staphylococcus aureus. As to the kind of experiment: Inhibition of agr quorom sensing in Staphylococcus aureus 8325-4 harboring pSB2035 assessed as […] at 50 to 200 uM after 7 hrs by GFP fluorescence reporter gene assay.
The test system of assay [13] is Staphylococcus aureus. As to the kind of experiment: Inhibition of hemolysin production in Staphylococcus aureus 12600T assessed as decrease in hemolytic zone on sheep blood agar at 10 mM after 16 to 48 hrs […]. The conditions noted are these: TDE = time-dependent effect. In kind it is functional, organism-based. The essentials: as §2
In assay [14] the test system is Staphylococcus aureus. Put plainly: Inhibition of agr quorom sensing in Staphylococcus aureus 8325-4 harboring pSB2035 assessed as […] at 50 to 200 uM after 7 hrs by GFP assay. In kind it is functional, organism-based. An outline of the steps: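 S. aureus 8325-4(pSB2035) washed and serially subcultured (1/20 twice, 2 h each), then diluted 1/50 into 200 µl medium with inhibitor, shaken 7 h. OD620 read; cells washed twice in PBS, GFP fluorescence read (ex 490/em 525 nm). Triplicate, mean ± SD. Quenching control: 200 µM added to washed untreated cells, fluorescence followed 15 min.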

Activity calls are given as the source filed them. The rule behind the calls is not given here.

As usually defined, the IC50 is the concentration at which inhibition is half-maximal. Read a high IC50 as a need for much substance. With `CCCCC/C=C/C1=C(CO)[C@H](O)[C@H]2O[C@@]2(C/C=C(\C)C(=O)O)C1=O` [AMBUIC ACID], the result with Enterococcus faecalis [1] was Active. For the same compound, the inhibition result with Enterococcus faecalis [2], in the assay on Listeria innocua [8], in the assay with Staphylococcus aureus [9], in the assay on Listeria innocua [11], in the assay on Staphylococcus aureus [12] and with Staphylococcus aureus [14] was “Active” each time. In addition, the inhibition result in the assay on Enterococcus faecalis [3] was “inactive”. The result in the assay on Enterococcus faecalis [4] was inactive. This compound also had an IC50 in the assay with Enterococcus faecalis [5] of 10 µM. Besides, the inhibition entry in the assay with Staphylococcus aureus [6] is “tde”; with Staphylococcus aureus [7], “tde”; in the assay on Staphylococcus aureus [10] it was “Dose-dependent effect”; in the assay on Staphylococcus aureus [13], “tde”.

Source of the values: ChEMBL document CHEMBL1629588, “Ambuic acid inhibits the biosynthesis of cyclic peptide quormones in gram-positive bacteria” (Antimicrob Agents Chemother, 2009).
